PLCb3 inh – blocks human PLC-beta3 enzyme activity | Q01970 | AID 720704 | inhibition, % at 12.2 µM | hit rate 0.18% among 370,000 | Purified PLC-beta3, fluorogenic substrate, fluorescence; in the data active means inhibition above about 11%;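 further: 0% = median of compound wells on plate and 100% = full blocker control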
VIM-2 inh – blocks Pseudomonas aeruginosa VIM-2 metallo-beta-lactamase; hit rate 0.89% among 290,000; purified VIM-2, nitrocefin hydrolysis, epi-absorbance fluorescence; inhibition, % at 5.6 µM;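 active means inhibition above the mean of all tested compounds plus 3 SD, cutoff set per screening run, cut at about 7.5% in these data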;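 further: red hydrolysis product quenches plate fluorescence so inhibitors raise well fluorescence; 0% = enzyme with DMSO and 100% = DMSO without enzyme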
IMP-1 inh – blocks Pseudomonas aeruginosa IMP-1 metallo-beta-lactamase; hit rate 0.45% among 290,000; purified IMP-1, nitrocefin hydrolysis, epi-absorbance fluorescence; AID 1556; inhibition, % at 5.6 µM;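 active means inhibition above the mean plus 3 SD of all compounds in the same screening run, cut at about 4.5% in these data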;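 further: 0% = IMP-1 with DMSO and 100% = DMSO wells lacking enzyme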
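System: Purified recombinant IMP-1 metallo-beta-lactamase enzyme | Measured by: Fluorescence quenching readout, ex 480/em 530 nm | Replication: Singlicate | Incubation: 15 min preincubation plus 25 min reaction at 25 °C | Evaluation: Percent inhibition from optical density relative to buffer-blank wells | Benchmarks: DMSO with and without IMP-1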
PLC-gamma1 inh – PLC-gamma1 (human) inhibition, primary screen | inhibition, % at 12.2 µM | purified PLC-gamma1, fluorogenic substrate, fluorescence | hit rate 0.84% among 370,000 | AID 720700 | P19174; in the data active means inhibition above about 9.5%
Target sequence (P19174 whole entry, looked up): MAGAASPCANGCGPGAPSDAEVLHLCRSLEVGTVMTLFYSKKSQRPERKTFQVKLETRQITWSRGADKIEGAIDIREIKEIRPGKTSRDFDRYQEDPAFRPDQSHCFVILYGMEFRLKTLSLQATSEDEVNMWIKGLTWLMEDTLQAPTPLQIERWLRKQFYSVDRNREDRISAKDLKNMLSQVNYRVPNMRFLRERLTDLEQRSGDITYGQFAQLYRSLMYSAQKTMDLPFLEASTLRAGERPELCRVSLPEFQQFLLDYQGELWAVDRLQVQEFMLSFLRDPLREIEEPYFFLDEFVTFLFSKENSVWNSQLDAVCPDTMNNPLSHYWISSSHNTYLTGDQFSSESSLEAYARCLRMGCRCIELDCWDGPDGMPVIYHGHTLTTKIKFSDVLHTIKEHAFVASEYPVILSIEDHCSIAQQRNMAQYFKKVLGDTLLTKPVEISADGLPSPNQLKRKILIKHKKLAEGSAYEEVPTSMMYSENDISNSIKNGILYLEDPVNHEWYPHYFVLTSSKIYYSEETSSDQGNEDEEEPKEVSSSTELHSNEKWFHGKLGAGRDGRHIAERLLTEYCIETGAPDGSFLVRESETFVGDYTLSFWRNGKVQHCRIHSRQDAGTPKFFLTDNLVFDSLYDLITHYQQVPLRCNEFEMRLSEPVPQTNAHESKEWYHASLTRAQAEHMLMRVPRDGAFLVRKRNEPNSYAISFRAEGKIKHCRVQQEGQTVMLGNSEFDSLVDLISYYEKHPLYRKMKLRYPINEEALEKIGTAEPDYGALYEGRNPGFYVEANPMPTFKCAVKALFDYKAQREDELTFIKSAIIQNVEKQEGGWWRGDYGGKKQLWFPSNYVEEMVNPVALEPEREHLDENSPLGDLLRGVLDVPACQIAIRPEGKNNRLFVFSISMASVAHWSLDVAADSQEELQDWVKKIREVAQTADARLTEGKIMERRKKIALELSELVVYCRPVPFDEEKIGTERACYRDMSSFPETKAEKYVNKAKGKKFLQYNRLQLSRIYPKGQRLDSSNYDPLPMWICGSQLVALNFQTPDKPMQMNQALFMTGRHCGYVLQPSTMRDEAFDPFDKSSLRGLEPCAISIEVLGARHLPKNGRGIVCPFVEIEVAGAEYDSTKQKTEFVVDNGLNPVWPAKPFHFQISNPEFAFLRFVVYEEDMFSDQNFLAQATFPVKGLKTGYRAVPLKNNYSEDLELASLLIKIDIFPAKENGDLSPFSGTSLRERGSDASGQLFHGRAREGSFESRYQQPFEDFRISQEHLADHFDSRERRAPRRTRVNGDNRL
PvdQ acylase – P. aeruginosa PvdQ acylase inhibition. purified PvdQ acylase, fluorescence plate reader. inhibition, % at 10 µM. hit rate 0.063% among 340,000. AID 488965; in the data active means inhibition above about 30%, passing the limit was not always enough;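 further: 0% = vehicle neutral wells and 100% = reference inhibitor wells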
* = called active by the depositor; i = inactive; x = no result given. In the library only some 2% were active in any assay of this set; here they are far more common.

SMILES	PLCb3 inh	VIM-2 inh	IMP-1 inh	PLC-gamma1 inh	PvdQ acylase
CCCc1cc(NCCCO)n2c(nc3ccccc32)c1C#N	i	10*	0	i	x
O=S(=O)(c1ccc(Cl)c(NC(=S)N/N=C/c2c(F)cccc2F)c1)N1CCOCC1	-6	10*	-3	2	5
O=C(COC(=O)c1ccccc1SCC(=O)NC1CCS(=O)(=O)C1)NC1CCS(=O)(=O)C1 (centres undefined)	-6	0	-3	0	-7
COCCN1C(=O)/C(=C/c2ccc(N3CCCC3)cc2)SC1=S	-36	5	4.5*	-32	-28
O=C(N/N=C/C=C/c1cccc([N+](=O)[O-])c1)c1ccncc1	-5	-2	0	1	4
Cc1ccc(CNC(=O)c2cc3c(=O)n(C)c4ccccc4c3n2C)cc1	1	0	-3	-2	-2
CCCNCC(O)Cn1c2ccccc2n2c(=O)cc(C)c(C#N)c12 (centres undefined)	-13	8.5*	0	-11	-12
CC(C)CCNC(=O)C1CCN(c2cncnc2)CC1	-9	x	x	-7	x
CNC[C@@H](C)NC[C@@H](Cc1ccccc1)NCCc1ccccc1	2	12*	0	2	-8
CC1CCCCN1CCNC(=O)c1cc2c(-c3ccccc3F)nn(C)c2s1 (centres undefined)	-55	8.9*	-3	-47	-20
CCc1nnn2c1Cn1c3ccccc3c(=O)n1[C@@H](C)C2	-39	x	x	-28	x
O=C(NNC1CC(=O)N(c2ccccc2)C1=O)c1ccccc1Cl (centres undefined)	-7	-2	-2	4	-3
C=CC[C@@H](CC(=O)OC(C)(C)C)C(=O)OC[C@@H]1CCCN1C(=O)[C@@H](CC=C)CC(=O)N[C@@H](CO)Cc1ccccc1	2	x	x	-1	-11
Cc1occc1-c1n[nH]c(=S)n1C	2	2	-4	0	5
CCn1c(SCC(=O)N2CCN(c3ccccc3)CC2)nc2c(c1=O)SC(C)C2 (centres undefined)	2	0	4.9*	-1	-15
Cc1c(Cl)cccc1NC(=S)NCCC(c1ccccc1)c1ccccc1	-1	-3	-2	10*	-15
CC(C)(C)c1ccc(-c2nnc3sc(-c4ccccn4)nn23)cc1	-9	2	-2	-9	-6
O=C(CCc1ccccc1)N[C@H]1[C@@H](OC(=O)c2cnccn2)CCC[C@]12C(=O)N(Cc1ccccc1)c1ccccc12	-2	x	x	1	x
COc1ccc2cc3cc(C(=O)NCCCN4CCC(C)CC4)oc3nc2c1	x	9.9*	0	x	-4
CCc1cc(=O)oc2c3c(cc(OCC(=O)NC4CC4)c12)OC(C)(C)CC3	i	3	1	i	-7
O=C(Nc1nnc(CSCc2ccccc2F)s1)c1cccc([N+](=O)[O-])c1	-10	5	0	-8	-1
C[C@@H]1OC(C2CCCCC2)N(C)[C@H]2C[C@H]3c4[nH]c5cccc(-c6cccc(F)c6)c5c4CCN3C(=O)[C@@H]12 (some centres undefined)	-234	x	x	-184	x
CC1=NNC(=O)/C1=C\c1cn(-c2ccccc2)nc1-c1ccccc1	3	-2	-3	10*	-10
Cc1ccc(CN2CCCCC(NC(=O)Cc3cccs3)C2=O)cc1 (centres undefined)	2	x	x	2	x
O=C(CN1C(=O)/C(=C/c2ccc(F)cc2)SC1=S)NC1CCS(=O)(=O)C1 (centres undefined)	-2	1	11*	6	1
SMILES	PLCb3 inh	VIM-2 inh	IMP-1 inh	PLC-gamma1 inh	PvdQ acylase
COc1cc(NC(=O)CSc2ncnc3c2cnn3Cc2ccccc2)cc(OC)c1	-3	-1	4.5*	-1	4
CSc1nnc(-c2ccc(NC(N)=S)cc2)o1	-1	1	4.6*	2	-16
Cc1cccc(-n2c(CNC(=O)c3cccc([N+](=O)[O-])c3C)n[nH]c2=S)c1	-4	8.8*	-3	-1	-17
COc1cc(NC(=O)Nc2ccccc2OC)c(OC)cc1NC(=O)CN1CCCCC1	-1	-1	4.7*	0	-9
COC(=O)c1cc(C(=O)OC)cc(N2C(=O)CC(NNC(=O)c3ccccc3Cl)C2=O)c1 (centres undefined)	-2	9.6*	-1	0	-8
Cc1ccc(C(=O)COc2nc(C)cc(C)c2C#N)cc1	-2	-1	-3	3	-22
Cc1oc2cc([N+](=O)[O-])c(O)c([N+](=O)[O-])c2c1C(=O)c1ccc(Cl)cc1	11*	0	-1	10*	-10
COCc1cc(CN2CCCC2)c(O)c2ncccc12	-10	8.2*	0	-8	0
Fc1cccc(Cn2ccc3ccc(-c4ccc5ccn(Cc6cccc(F)c6)c5c4)cc32)c1	-20	x	x	-14	x
CCN(c1ccccc1)S(=O)(=O)c1ccc(Cl)c(NC(=O)CN2CCN(C)CC2)c1	-4	x	x	3	-3
CC(C)=CCC[C@@]1(C(=O)O)[C@@H]2C/C=C(\C)CC/C=C(\C)CC[C@H]1[C@]1(CC2)CO1	-1	x	x	1	x
N#Cc1ccccc1Cn1c(=O)n(Cc2ccc(C(=O)NCc3ccco3)cc2)c(=O)c2sccc21	-7	-1	7.0*	-2	-11
Cc1ccc(-n2c(-c3cn(C)nc3C)n[nH]c2=S)cc1	x	8.9*	-5	x	x
CCOc1cc(/C=C2\C(=O)N(c3ccc(C(N)=O)cc3)N=C2C)ccc1OC(=O)c1cccs1	x	-3	0	x	-15
CCOC(=O)C(=CNc1ccc(C(F)(F)F)cc1)C(=O)OCC	-5	-2	-3	1	-20
Cc1c(C)c2ccc(OCC(=O)Nc3ccc(S(N)(=O)=O)cc3)c(C)c2oc1=O	-27	7.8*	-1	-12	7
Cc1c(C)c2ccc(OC(C)C(=O)NCCCN3CCOCC3)c(C)c2oc1=O (centres undefined)	-31	8.6*	1	-14	3
CCOCCCNC(=O)c1ccc(/C=C2\Oc3ccccc3N(C)C2=O)cc1	-261	7.7*	0	-191	-9
COc1ccc(C(CNc2ncnc3sc(C)c(C)c23)N(C)C)cc1 (centres undefined)	1	8.8*	0	1	-9
Cc1nc2ccccc2c2oc(C(=O)N3CCC(C)CC3)cc12	-4	11*	0	5	1
O=C(CN1CCN(c2ccc(F)cc2)CC1)NC(=O)NCc1ccco1	-6	-4	-3	3	-10
C(#CC1=CCCCC1)CNCc1ccccc1	1	x	x	-1	x
CCCc1cc(=O)oc2c(C)c(OC(C)C(=O)NCc3ccccn3)ccc12 (centres undefined)	-20	0	0	-9	-4
CCc1nnc2c(NCCc3ccccc3)nc3ccccc3n12	1	8.5*	-2	0	-14
Cc1ccc(CC(=O)Nc2ccccc2N2CCOCC2)cc1C	-9	-6	6.3*	-7	-13
Cc1ccc2nc(-c3ccc4c(c3)OCCO4)cn2c1	-120	-2	-3	-81	91*
C/C(=N\NC(=O)c1ccccc1)c1ccc(-n2ccnc2)cc1	-1	0	-2	-4	-3
Cc1ccc(C)c(NC(=O)CN2C(=O)CCSc3ccccc32)c1	2	x	x	2	x
O=C1C(NC(=O)N2c3ccccc3C=Cc3ccccc32)CCCCN1Cc1cccc(C(F)(F)F)c1 (centres undefined)	-3	x	x	0	x

Screens: PubChem, several laboratories
